Structures are written as SMILES. Positions count from the first letter of the chain named. Read-outs that look alike come from different tables or passages of the source.

Results on two compounds are retold here after article PMC3158287 (Nature chemical biology, 2011).

One test deals with T1, OSBP^V582M (Homo sapiens, UniProt P22059, V582M).
T1 sequence (P22059 1-807 V582M): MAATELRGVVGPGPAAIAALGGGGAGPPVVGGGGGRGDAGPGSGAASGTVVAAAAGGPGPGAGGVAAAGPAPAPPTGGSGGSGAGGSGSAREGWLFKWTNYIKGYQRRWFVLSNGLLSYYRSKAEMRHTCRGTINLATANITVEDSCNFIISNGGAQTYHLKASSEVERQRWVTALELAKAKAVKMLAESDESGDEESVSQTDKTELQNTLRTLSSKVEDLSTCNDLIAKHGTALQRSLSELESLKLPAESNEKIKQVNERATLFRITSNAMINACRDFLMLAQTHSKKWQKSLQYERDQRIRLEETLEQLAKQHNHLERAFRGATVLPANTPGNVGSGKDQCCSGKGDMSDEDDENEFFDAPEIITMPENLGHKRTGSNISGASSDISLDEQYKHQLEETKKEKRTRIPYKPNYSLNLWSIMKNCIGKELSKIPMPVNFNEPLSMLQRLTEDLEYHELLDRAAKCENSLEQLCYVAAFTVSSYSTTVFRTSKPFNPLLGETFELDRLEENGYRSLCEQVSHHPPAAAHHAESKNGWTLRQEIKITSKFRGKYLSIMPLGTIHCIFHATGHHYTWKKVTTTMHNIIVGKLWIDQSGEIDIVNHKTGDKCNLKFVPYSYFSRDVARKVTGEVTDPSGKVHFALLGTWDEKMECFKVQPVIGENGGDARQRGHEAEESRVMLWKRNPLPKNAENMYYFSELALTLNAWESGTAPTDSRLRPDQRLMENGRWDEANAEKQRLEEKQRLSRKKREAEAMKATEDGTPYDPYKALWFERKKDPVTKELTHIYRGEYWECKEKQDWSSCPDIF
The experiment in a line: [3H]25-OHC binding assay, OSBP V582M mutant.

In test [1] the test system is ceramide labeling in HCT-116 cells. The experiment in a line: Ceramide labeling, [3H]serine pulse labeling, HCT-116. It is filed as cell-based, human. The conditions noted are these: range of concentrations.
The next test relates to HCT-116 cells. The experiment in a line: Suppression of antiproliferative activity by 25-OHC coadministration. Format: cell-based, human. In short, it runs like this:
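HCT-116 p21+/+ and p21−/− cells were seeded in 96-well plates and rested 24 h. A time-zero plate was read with CellTiter-Blue (resazurin) after 90 min at 37 °C, fluorescence 544 nm ex / 590 nm em. Serially diluted test compound was added as 4× solution. Viability was re-read at 48 h and GI50 derived. For coadministration, 10 μM 25-OHC was added with test compound at 250 nM or 10 nM.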

A further test concerns the target T2, OSBP-Myc-His (Homo sapiens, UniProt P22059).
T2 sequence (P22059 1-807): T1 sequence (P22059 1-807 V582M) with M582V
Kind of test: [3H]25-OHC charcoal-dextran binding assay, wild-type OSBP-Myc-His. Conditions: read-out: Ki, OSBP-Myc-His; competition with 20 nM [3H]25-OHC; mean ± s.d.

The next test deals with T3, OSBP^M446W (Homo sapiens, UniProt P22059, M446W).
T3 sequence (P22059 1-807 M446W): T1 sequence (P22059 1-807 V582M) with M446W, M582V
The experiment in a line: [3H]25-OHC binding assay, OSBP M446W mutant.

The subject of a further test is CERT. The experiment in a line: CERT protein amount in treated cells. Conditions: GI90 concentration, HCT-116 or A549 cells. It is filed as cell-based, human.
The test system of another test is human cancer cell lines. The conditions noted are these: cited from earlier work.

The Ki is the equilibrium dissociation constant of an inhibitor or competing ligand from its target. Consider `COc1ccc(C(=O)O[C@H]2[C@H](O[C@@H]3[C@@H](OC(C)=O)[C@H](O[C@H]4C[C@H]5[C@@H]6CC=C7C[C@@H](O)CC[C@]7(C)[C@H]6CC[C@]5(C)[C@@]4(O)[C@H](C)C(=O)CCC(C)C)OC[C@@H]3O)OC[C@@H](O)[C@@H]2O)cc1` [OSW-1], for which the Ki worked out at 46 nM at OSBP^V582M (read-out: Ki, OSBP^V582M, competition with [3H]25-OHC, mean ± s.d.); 26 nM on OSBP-Myc-His; 18 nM on OSBP^M446W (read-out: Ki, OSBP^M446W, competition with [3H]25-OHC, mean ± s.d.). In addition, in test [1], the “Effect on ceramide labeling” value is on record as “no effect”. Besides, the “Growth inhibition when administered alone” value in the test with HCT-116 cells (10 nM, HCT-116 cells, 48 h) was above 75%. In the test with HCT-116 cells (HCT-116 cells, 250 nM cephalostatin 1 or 10 nM OSW-1), the “Effect of 10 μM 25-OHC coadministration on growth inhibition” value was “nearly complete desensitization”. In addition, the “Amount of CERT protein” value with CERT is given as “not affected”. Also, in the test with human cancer cell lines, the “GI50 (half-maximal inhibitory concentration)” value was “nanomolar range”.
With `CC(C)=CCC/C(C)=C/Cc1c(O)cc(/C=C/c2cc(O)c3c(c2)C[C@@H]2C(C)(C)[C@H](O)[C@H](O)C[C@@]2(C)O3)cc1O` [schweinfurthin A], the results for the inhibitory constant (Ki) at OSBP^V582M and on OSBP^M446W were 37 nM and 60 nM, respectively. Besides, the “Effect of 25-OHC coadministration on antiproliferative activity” value with HCT-116 cells (HCT-116 and HeLa cell lines) is on record as “desensitized cells to schweinfurthin A, although to a lesser degree”. In addition, the “GI50 (half-maximal inhibitory concentration)” value with human cancer cell lines is “nanomolar range”.
